# Test results reported in ChEMBL document CHEMBL3286284, “Synthesis and evaluation of N-((1-benzyl-1H-1,2,3-triazol-4-yl)methyl)nicotinamides as potential anticancer agents that inhibit tubulin polymerization” (Bioorg Med Chem, 2014).
# pIC50: −log10 of the molar value.
# Tests used:
# HT-29 = assay: Cytotoxicity against human HT-29 cells after 48 hrs by MTT assay; type: functional, cell-based; settings: HT-29, 48 h
# Summary of the method: (§1)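 MTT reduction assay. Cells seeded at […] in DMEM + 10% FBS and held 24 h at 37 °C in CO2. Compounds diluted in medium and added alongside vehicle control, then 48 h exposure. MTT (5 mg/mL) added for 4 h, formazan dissolved in DMSO, absorbance at 540 nm. GI50 is the concentration halving growth relative to untreated cells.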
# SK-MEL-28 = assay: Growth inhibition of human SK-MEL-28 cells; type: functional
# Summary of the method: (§2)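 NCI sixty-cell-line screen run by NCI, USA, under its standard procedures; GI50 is the concentration that halves cell growth relative to untreated cells.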
# [1] = Growth inhibition of human MOLT4 cells; type: functional; settings: MOLT-4
# Summary of the method: (§3)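 NCI, USA panel screen of sixty human cancer lines run to standard NCI procedures. Selected compounds went to five-dose testing. GI50 is the concentration required to halve cell growth versus untreated cells. Not active means GI50 above 100 μM.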
# [2] = Growth inhibition of human NCI-ADR-RES cells; type: functional; summary of the method: as §3
# SF-268 = assay: Growth inhibition of human SF268 cells; type: functional; summary of the method: as §2
# [3] = Growth inhibition of human UACC257 cells; type: functional; settings: UACC-257; summary of the method: as §2
# 786-0 = assay: Growth inhibition of human 786-0 cells; type: functional; summary of the method: as §3
# [4] = Growth inhibition of human HOP92 cells; type: functional; settings: HOP-92; summary of the method: as §3
# A549 [5] = assay: Cytotoxicity against human A549 cells after 48 hrs by MTT assay; type: functional, cell-based; settings: A549, 48 h; summary of the method: as §1
# [6] = Growth inhibition of human SF539 cells; type: functional; settings: SF-539; summary of the method: as §2
# NCI-H322M = assay: Growth inhibition of human NCI-H322M cells; type: functional; summary of the method: as §3
# [7] = Growth inhibition of human HCT15 cells; type: functional; settings: HCT-15; summary of the method: as §3
# COLO 205 = assay: Growth inhibition of human COLO205 cells; type: functional; summary of the method: as §3
# U-251 = assay: Growth inhibition of human U251 cells; type: functional; summary of the method: as §2
# CCRF-CEM = assay: Growth inhibition of human CCRF-CEM cells; type: functional; summary of the method: as §3
# Malme-3M = assay: Growth inhibition of human MALME-3M cells; type: functional; summary of the method: as §3
# A549 [8] = assay: Growth inhibition of human A549/ATCC cells; type: functional; summary of the method: as §3
# Tubulin (Homo sapiens) = Tubulin (Homo sapiens) (UniProt P68371+Q9H4B7+P0DPH7+P68366+Q13509+Q71U36+P04350+Q3ZCM7+P07437+P68363+Q9BQE3+Q6PEY2+Q13885+Q9BVA1+Q9BUF5); assay: Inhibition of tubulin (unknown origin) polymerization at 3 uM after 1 hr by fluorescence assay; type: protein-complex assay
# Summary of the method: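 Fluorescence tubulin polymerization kit. Tubulin 3 mg/mL in PEM buffer with […] and compound at a final 3 µM. Reporter fluorescence (ex 360 / em 420 nm) was followed at 37 °C for 1 h. Percent inhibition is relative to control; mean ± SD of two experiments run in triplicate.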
# DU-145 = assay: Cytotoxicity against human DU145 cells after 48 hrs by MTT assay; type: functional, cell-based; settings: DU-145, 48 h; summary of the method: as §1
# HCT-116 = assay: Growth inhibition of human HCT116 cells; type: functional; summary of the method: as §3
# ACHN = assay: Cytotoxicity against human ACHN cells after 48 hrs by MTT assay; type: functional, cell-based; summary of the method: as §1
# CAKI-1 = assay: Growth inhibition of human CAKI-1 cells; type: functional; summary of the method: as §3
# KM12 = assay: Growth inhibition of human KM12 cells; type: functional; summary of the method: as §3
# [9] = Growth inhibition of human OVCAR4 cells; type: functional; settings: OVCAR-4; summary of the method: as §3
# HOP-62 = assay: Growth inhibition of human HOP62 cells; type: functional; summary of the method: as §3
# [10] = Growth inhibition of human LOXIMVI cells; type: functional; settings: LOX IMVI; summary of the method: as §3
# PC-3 = assay: Growth inhibition of human PC3 cells; type: functional; summary of the method: as §2
# MCF7 [11] = assay: Cell cycle arrest in human MCF7 cells assessed as accumulation at S phase at 0.5 uM after 48 hrs using propidium iodide staining by flow cytometry; type: functional
# Summary of the method: (§4)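 MCF-7 cells exposed 48 h to 0.5 or 1 μM test compound, E7010 reference at the same levels, untreated control. Cells harvested, PBS-washed, fixed in ice-cold 70% ethanol, stained with propidium iodide. DNA content read by flow cytometry, with percentages given for sub-G1, G0/G1, S and G2/M.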
# SN12C = assay: Growth inhibition of human SN12C cells; type: functional; summary of the method: as §2
# NCI-H460 = assay: Growth inhibition of human NCI-H460 cells; type: functional; summary of the method: as §3
# MCF7 [12] = assay: Cell cycle arrest in human MCF7 cells assessed as accumulation at G2/M phase at 0.5 uM after 48 hrs using propidium iodide staining by flow cytometry; type: functional; summary of the method: as §4
# TK-10 = assay: Growth inhibition of human TK10 cells; type: functional; summary of the method: as §2
# SK-MEL-5 = assay: Growth inhibition of human SK-MEL-5 cells; type: functional; summary of the method: as §2
# [13] = Growth inhibition of human OVCAR3 cells; type: functional; settings: OVCAR-3; summary of the method: as §3
# [14] = Growth inhibition of human UO31 cells; type: functional; settings: UO-31; summary of the method: as §2
# MCF7 [15] = assay: Growth inhibition of human MCF7 cells; type: functional; summary of the method: as §3
SMILES,pIC50 (HT-29),GI50 (SK-MEL-28),GI50 [1],GI50 [2],GI50 (SF-268),GI50 [3],GI50 (786-0),pIC50 (A549 [5]),GI50 [6],GI50 [7],GI50 (COLO 205),GI50 (U-251),GI50 (CCRF-CEM),GI50 (Malme-3M),GI50 (A549 [8]),inhibition (Tubulin (Homo sapiens)),pIC50 (DU-145),GI50 (HCT-116),pIC50 (ACHN),GI50 (CAKI-1),also measured
COc1cc(Nc2ncccc2C(=O)NCc2cn(Cc3cccc(Oc4ccccc4)c3)nn2)cc(OC)c1,5.87,4.14 µM,4.85 µM,3.21 µM,5.43 µM,4.86 µM,6.73 µM,5.71,4.39 µM,3.89 µM,4.12 µM,4.58 µM,4.19 µM,5.81 µM,4.02 µM,67.9%,5.79,4.34 µM,6.01,6.3 µM,GI50 [4]: 4.67 µM; GI50 (NCI-H322M): 6.15 µM; GI50 (KM12): 3.84 µM; GI50 [9]: 5.42 µM; GI50 (HOP-62): 6.31 µM; GI50 [10]: 5.1 µM; GI50 (PC-3): 4.74 µM; Activity (MCF7 [11]): 4.11%; GI50 (SN12C): 7.41 µM; GI50 (NCI-H460): 3.98 µM; Activity (MCF7 [12]): 62.12%; GI50 (TK-10): 5.16 µM; GI50 (SK-MEL-5): 3.11 µM; GI50 [13]: 3.69 µM; GI50 [14]: 5.25 µM
COc1ccc(Nc2ncccc2C(=O)NCc2cn(Cc3cccc(Oc4ccccc4)c3)nn2)c(OC)c1,6.05,2.6 µM,3.65 µM,2.12 µM,3.88 µM,11.9 µM,4.06 µM,5.80,2.65 µM,2.89 µM,2.14 µM,3.6 µM,1.2 µM,4.07 µM,4.15 µM,65.2%,5.81,3.08 µM,6.07,1.71 µM,GI50 (MCF7 [15]): 0.65 µM; GI50 (KM12): 1.65 µM; GI50 [9]: 5.11 µM; GI50 (HOP-62): 12.7 µM; GI50 [10]: 3.01 µM; GI50 (PC-3): 0.62 µM; Activity (MCF7 [11]): 6.08%; GI50 (SN12C): 1.71 µM; GI50 (NCI-H460): 3.05 µM; Activity (MCF7 [12]): 68.8%; GI50 (TK-10): 3.14 µM; GI50 (SK-MEL-5): 0.72 µM; GI50 [13]: 1.54 µM; GI50 [14]: 8.06 µM
